The list is not random: actives were taken first. Their share in the collection is about 3.3%.
mABHD4 FP: inhibits mouse alpha/beta hydrolase domain 4 | purified mABHD4, FP-Rh probe fluorescence polarization | actives 0.54% (n = 370,000) | Q8VD66 | inhibition, % at 8.92 µM;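 active means inhibition exceeding the mean over every tested compound plus 3 SD, cut at about 30% in these data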
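Assay system: mouse ABHD4 enzyme, wild type / Also added: fluorescent activity-based probe FP-Rh / Doses: single nominal dose of 8.92 µM, 0.89% DMSO final / Timing: 45 min compound pre-incubation plus 60 min probe step, 25 °C / Signal: FP readout, ex 525 nm / em 598 nm / Control set: S159A mutant/DMSO as 100%, compound-well median as 0%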
SIAE inh: inhibitors of human sialic acid acetylesterase SIAE | actives 0.69% (n = 370,000) | SIAE FP-Rh probe binding, fluorescence polarization | Q9HAT2 | AID 1053197 | inhibition, % at 9.66 µM;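 active means inhibition above a cutoff: mean of compounds within the control limits plus 3 SD of those, cut at about 17% in these data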
Target sequence (Q9HAT2 whole entry, looked up): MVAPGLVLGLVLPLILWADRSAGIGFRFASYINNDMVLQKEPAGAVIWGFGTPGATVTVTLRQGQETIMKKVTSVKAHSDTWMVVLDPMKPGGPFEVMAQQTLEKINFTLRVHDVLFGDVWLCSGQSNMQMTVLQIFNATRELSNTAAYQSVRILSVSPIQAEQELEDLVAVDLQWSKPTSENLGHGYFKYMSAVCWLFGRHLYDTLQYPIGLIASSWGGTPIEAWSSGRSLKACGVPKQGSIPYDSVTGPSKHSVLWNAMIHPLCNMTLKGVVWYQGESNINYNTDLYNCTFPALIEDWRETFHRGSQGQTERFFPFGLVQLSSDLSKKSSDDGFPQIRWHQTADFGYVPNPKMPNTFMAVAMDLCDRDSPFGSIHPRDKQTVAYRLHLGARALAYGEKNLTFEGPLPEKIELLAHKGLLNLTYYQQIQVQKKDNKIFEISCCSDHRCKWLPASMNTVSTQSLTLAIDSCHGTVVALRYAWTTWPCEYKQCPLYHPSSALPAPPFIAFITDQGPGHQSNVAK
HTRA1 inhibitor: HTRA1 (human) protease inhibition | inhibition, % at 5.96 µM | actives 0.5% (n = 340,000) | recombinant HTRA1, FP-rhodamine activity-based probe, fluorescence polarization; in the data active means inhibition above about 36%
rCAG binder-1: molecules binding r(CAG) RNA repeats | r(CAG) RNA repeat, TO-PRO-1 dye displacement fluorescence | actives 1.3% (n = 370,000) | inhibition, % at 3 µM;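 active means inhibition above the plate cutoff, the mean of all test compounds on that plate plus 3 SD, cut at about 35% in these data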;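 further: higher means more dye released from RNA so lower well fluorescence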
PRMT1 inh: blocks human protein arginine methyltransferase 1. Q99873. recombinant PRMT1, activity-based probe fluorescence polarization. inhibition, % at 2.79 µM. actives 1.3% (n = 370,000). AID 652257;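 active means inhibition above about 21% made by adding two undisclosed values, limit read from the data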
rCAG bind conf: r(CAG) RNA repeat binding, confirmation | AID 652065 | shares compounds with rCAG binder-1 | TO-PRO-1 dye displacement fluorescence | actives 70% (n = 4,300) | inhibition, % at 3 µM;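 active means inhibition above a per-plate cutoff, the mean inhibition of sample wells plus 3 SD, cut at about 35% in these data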;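 further: loss of TO-PRO-1 fluorescence as compound displaces dye from 1x1 AA loop RNA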
dCAG dye counter: DNA CAG dye complex inhibition counter-screen; inhibition, % at 3 µM; AID 652068; d(CAG) DNA oligo TO-PRO-1 dye displacement, fluorescence; shares compounds with rCAG binder-1; actives 94% (n = 4,300);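 active means inhibition above its plate's cutoff, the mean test-well inhibition plus 3 SD, cut at about 4.8% in these data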;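 further: hits displace the dye from DNA and so lower well fluorescence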
dCAG dye DR: disrupts DNA CAG TO-PRO-1 complex in dose response; shares compounds with rCAG binder-1; DNA CAG/GTC duplex TO-PRO-1 dye displacement fluorescence; IC50, µM; actives 20% (n = 250); in the data active means IC50 below about 10 µM
dCAG TOPRO ctr: counter-screen for rCAG binders: DNA CAG TO-PRO-1 complex inhibitors, late stage | shares compounds with rCAG binder-1 | d(CAG) DNA duplex TO-PRO-1 dye displacement, fluorescence | IC50, µM | actives 80% (n = 30) | AID 720649
rCAG binder-2: binds r(CAG) RNA repeats in late stage dose response. shares compounds with rCAG binder-1. r(CAG) RNA TO-PRO-1 dye displacement, fluorescence. IC50, µM. actives 100% (n = 30)
A number is an active result; – = inactive; · = not tested or not shown. Unless noted, how the calls were made is not given here.

SMILES | mABHD4 FP | SIAE inh | HTRA1 inhibitor | rCAG binder-1 | PRMT1 inh | rCAG bind conf | dCAG dye counter | others
O=C(O)CCC(=O)c1ccc2sc3ccccc3c2c1 | – | – | – | – | – | · | ·
CCN(Cc1ccccc1)S(=O)(=O)c1ccc(C(=O)Nc2nnc(C3CC3)o2)cc1 | – | – | – | 45 | – | 36 | 12
Cc1ccc(S(=O)(=O)Nc2cc(C(=O)O)ccc2N2CCC(C)CC2)cc1C | – | – | · | 41.7 | – | 41.0 | 11.4
O=C(COc1ncnc2ccccc12)Nc1cc([N+](=O)[O-])ccc1Cl | – | – | – | – | – | · | ·
Cc1cc(NS(=O)(=O)c2ccc(NC(=O)COc3ccc(Cl)c(C)c3)cc2)no1 | – | – | – | 41 | – | – | 8.3
CCN(C(=O)CN1CCCCCC1)c1c(N)n(Cc2ccccc2)c(=O)[nH]c1=O | – | – | – | – | – | · | ·
CCCc1c(C(=O)NNc2cc(C(F)(F)F)ccc2Cl)cnn1-c1ccccc1 | – | – | – | – | – | · | ·
O=C1NC(c2cccc(C(F)(F)F)c2)c2c(-c3ccccc3)n[nH]c21 (stereo unspecified) | – | – | · | – | – | · | ·
C=CCN1C(=O)[C@@H](CC(=O)N2CCN(C(=O)OCC)CC2)[C@]2(C(=O)OC)CCCCC=C12 | – | – | · | – | – | · | ·
O=C(CNC(=O)Cc1cccc2ccccc12)NCc1ccc(F)cc1 | – | – | – | – | – | · | ·
CC(C)C(=O)OC1CCS(=O)(=O)c2sccc21 (stereo unspecified) | – | – | – | – | – | · | ·
O=C(Nc1ccc(Oc2cccc(C(F)(F)F)c2)nc1)c1ccco1 | – | – | – | – | – | · | ·
Cc1cc(Cl)ccc1Oc1ccccc1C(=O)CC#N | – | – | – | 38.3 | – | – | 7.6
COc1ccc2nc(NNC(=O)c3cc(=O)c4ccccc4o3)sc2c1 | – | – | – | 36.1 | 21.9 | 55.0 | 19.2
CC1=C(C#N)c2nc(N)c(C#N)c(C)c2/C1=C\c1ccc(-c2ccccc2C(=O)O)o1 | – | – | – | 46 | – | 69 | 32 | dCAG dye DR=–;dCAG TOPRO ctr=2.8;rCAG binder-2=1.1
Cc1ccc(S(=O)(=O)c2c(N)n(NC(=O)c3ccccc3C)c3nc4ccccc4nc23)cc1 | – | – | – | 36 | – | 36 | 13
CC1(C(=O)NS(=O)(=O)c2ccccc2Cl)CCN1C(=O)CCc1ccc(Cl)cc1Cl (stereo unspecified) | – | – | · | 47 | – | 36 | 7.3
CC(C)(c1ccccc1)c1ccc(OCc2ccc(C(=O)O)o2)cc1 | – | – | – | 38.6 | – | – | –
Cc1ccc(OC2CCN(C(=O)[C@H]3O[C@@H](n4cnc5c(N)ncnc54)[C@H](O)[C@@H]3O)CC2)cc1 | – | – | · | – | – | · | ·
O=C(NCCO)C1(C(=O)C2CC2)CC(c2ccccn2)=NO1 (stereo unspecified) | – | – | · | – | – | · | ·
C=C(C)c1cccc(C(C)(C)NC(=O)Nc2ccc(C)cn2)c1 | – | – | – | – | – | · | ·
Oc1ccc(-c2cc(-c3ccc(O)cc3)nc(-c3ccccc3)n2)cc1 | – | – | – | 65 | – | 51 | 26 | dCAG dye DR=–
CCCc1nnc(NC(=O)CCC(=O)N2CCN(Cc3ccc(Cl)cc3)CC2)s1 | – | – | – | – | – | · | ·
O=C(Nc1ccc(Cl)c(Cl)c1)Nc1ccccc1NS(=O)(=O)c1cccs1 | – | – | – | 42.1 | – | – | 9.4
COC(=O)c1cc2c(c3c4cc(F)ccc4n(S(=O)(=O)c4ccc(C)cc4)c13)C(=O)N(c1ccc(OC)cc1)C2 | – | – | · | – | – | · | ·
SMILES | mABHD4 FP | SIAE inh | HTRA1 inhibitor | rCAG binder-1 | PRMT1 inh | rCAG bind conf | dCAG dye counter | others
COC(=O)CC1=NN(c2ccccc2)C(=O)/C1=C\c1ccc(OC)cc1 | – | – | – | 41.8 | – | – | 8.3
O=C(NNC(=S)NCCc1ccccc1)c1ccc(Br)s1 | – | – | – | 54.0 | – | 46.5 | 14.4 | dCAG dye DR=–
COc1ccccc1N(Cc1ccccc1)S(=O)(=O)c1cc(C(=O)O)ccc1Cl | – | – | – | 65 | – | 47 | 13
CC(=O)c1ccc(OCc2nnn(CC(=O)NS(=O)(=O)c3ccc(C)cc3)c2-c2ccccc2)cc1 | – | – | · | 62 | – | 68 | 20
O=CN1CCN(C2CC(=O)N(c3ccc(Br)cc3)C2=O)CC1 (stereo unspecified) | – | – | – | – | – | · | ·
Cc1cc(NS(=O)(=O)c2ccc(NC(=O)COc3ccccc3C(C)(C)C)cc2)no1 | – | – | – | 72 | – | 58 | 25
COC1=C/C(=C/c2c(N)n3c(nc2=O)sc2cc(S(C)(=O)=O)ccc23)C=CC1=O | – | – | – | – | – | · | ·
CC(=O)Nc1ccc(NC2=CC(=O)c3ccccc3C2=O)cc1 | – | – | – | – | – | · | ·
CCN1C(=O)C(CC(=O)Nc2ccc(OC)cc2)N(CCCN2CCN(c3ccc(OC)cc3)CC2)C1=S (stereo unspecified) | – | – | – | – | – | · | ·
CN(Cc1ccco1)S(=O)(=O)c1nnc(NC(=O)c2ccc(F)cc2)s1 | – | – | – | 37 | – | – | 7.4
N=C1/C(=C\c2ccc(-c3cccc(Cl)c3)o2)C(=O)N=C2SC=C(c3ccccc3)N12 | – | – | – | 65 | – | 66 | 41
CC1(C(=O)NS(=O)(=O)c2ccc3c(c2)CCO3)CCN1C(=O)Cc1ccc(-c2ccccc2)cc1 (stereo unspecified) | – | – | · | 47 | – | 70 | 27 | dCAG dye DR=–
N#Cc1cccc(NC(=O)CSc2sc3c(O)cc(=O)[nH]c3c2C#N)c1 | – | – | – | 46.5 | – | – | 7.3
CN(c1ccc(Cl)cc1)S(=O)(=O)c1nnc(NC(=O)c2ccco2)s1 | – | – | – | 38.7 | – | – | 7.4
CC1CCN(S(=O)(=O)c2ccc(Cl)cc2)CC1 | – | – | – | – | – | · | ·

Compound activity (PubChem)
